The array DNA melting data of Ke et al. (doi:10.1101/2024.01.08.574731)

Columns and labels:
[1] = melting temperature; fluorescence melt of hairpins on a sequencing array, two-state fit, raised by 9.35 °C to match UV melts; conditions: sodium 0.088 M
Procedure, shortened: (§1)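 With Cy3 and quencher oligos annealed, library hairpins on a sequenced MiSeq flow cell were imaged for Cy3 fluorescence in 50 mM Na-HEPES pH 8.0, 25 mM NaCl, in 2.5 °C steps up to 60 °C. Melting temperature and folding enthalpy were derived from bootstrapped two-state fits of signals normalised to pre-quench Cy3 and to control constructs. Four replicates were combined by inverse variance, with fitted temperatures raised by 9.35 °C to match UV melts.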

[2] = folding enthalpy; higher = less favourable; fluorescence melt of hairpins on a sequencing array, two-state fit; conditions: sodium 0.088 M
Procedure, shortened: as §1

| Sequence | Tm [1] | folding enthalpy [2] |
| --- | --- | --- |
| GGATGCGAAAGCACGTCC ((((((....)))..))) | 33.1 °C | -12 kcal/mol |
| GGATGCGAAAGCACTCC ((((((....))).))) | 49.6 °C | -29 kcal/mol |
| GGATGCGAAAGCATCTCC ((((((....)))..))) | 52.6 °C | -9.29 kcal/mol |
| GGATGCGAAAGCATTCC ((((((....))).))) | 55.9 °C | -16.9 kcal/mol |
| GGATGCGGAAACGCGTTC (.(.(((....))).).) | 41.5 °C | -17.4 kcal/mol |
| GGATGGAAACATCC (((((....))))) | 51.8 °C | -29.8 kcal/mol |
| GGATGGCGAAAGCCTCC (((.(((....)))))) | 55.6 °C | -18.6 kcal/mol |
| GGATGGGGAAACCCGTTC (.(.(((....))).).) | 36.1 °C | -16.5 kcal/mol |
| GGATGTGAAAACATCC ((((((....)))))) | 58.5 °C | -38.3 kcal/mol |
| GGATGTGCGAAAGCATCC (((..(((....)))))) | 45.8 °C | -17.6 kcal/mol |
| GGATGTGGAAACATATCC ((((.((....)).)))) | 44.9 °C | -28.7 kcal/mol |
| GGATTAGGAAACTAATTC (.(((((....))))).) | 33.9 °C | -25.2 kcal/mol |
| GGATTCCGAAAGGATTCC (((.(((....))).))) | 49.7 °C | -35.8 kcal/mol |
| GGATTCGGAAACAAATCC (((((.(....).))))) | 35.8 °C | -22.9 kcal/mol |
| GGATTCGGAAACGAATTC (.(((((....))))).) | 47.7 °C | -33.2 kcal/mol |
| GGATTCTCGAAAGAGTCC (((..(((....)))))) | 33.5 °C | -22.7 kcal/mol |
| GGATTGCGAAAGCACTCC (((.(((....))).))) | 49.4 °C | -34.9 kcal/mol |
| GGATTGGGAAACCAACCC ((.((((....)))).)) | 41.2 °C | -31.5 kcal/mol |
| GGATTGGGAAACCGATCC ((((.((....)).)))) | 51 °C | -40.7 kcal/mol |
| GGATTGGGAAACCGATTC (.((.((....)).)).) | 31.6 °C | -19.9 kcal/mol |
| GGATTTGAAAAAATCC ((((((....)))))) | 49.6 °C | -34.7 kcal/mol |
| GGATTTGGAAACAAACCC ((.((((....)))).)) | 35.6 °C | -30.1 kcal/mol |
| GGATTTGGAAACAAGTCC (((.(((....))).))) | 42.7 °C | -31.5 kcal/mol |

| Sequence | Tm [1] | folding enthalpy [2] |
| --- | --- | --- |
| GGCAAACCGAAAGGTGCC (((..(((....)))))) | 56 °C | -39.1 kcal/mol |
| GGCAAACGAAAGTTCGCC (((.(((....))).))) | 53.3 °C | -47.9 kcal/mol |
| GGCAACGAAAGTTGAGCC ((((((....)))..))) | 45.4 °C | -15.3 kcal/mol |
| GGCAACGAAAGTTGGCC ((((((....))).))) | 64 °C | -18.7 kcal/mol |
| GGCAAGACGAAAGTCGCC (((..(((....)))))) | 54.2 °C | -18.9 kcal/mol |
| GGCAAGCGAAAGCTAGCC (((.(((....))).))) | 63.4 °C | -35.9 kcal/mol |
| GGCAATGCGAAAGCAGCC (((..(((....)))))) | 57.6 °C | -17.7 kcal/mol |
| GGCAATGGAAACATTACC ((.((((....)))).)) | 37.3 °C | -26.7 kcal/mol |
| GGCACACGAAAGTGCGCC (((.(((....))).))) | 66.7 °C | -36.9 kcal/mol |
| GGCACAGCGAAAGCTGCC (((..(((....)))))) | 48.3 °C | -12.3 kcal/mol |
| GGCACCGAAAGGTAAGCC ((((((....)))..))) | 52.6 °C | -35 kcal/mol |
| GGCACCGAAAGGTGCGCC ((((((....)))..))) | 66.1 °C | -6.18 kcal/mol |
| GGCACCGAAAGGTGGGCC ((((((....)))..))) | 52.6 °C | -12.5 kcal/mol |
| GGCACCGAAAGGTTCGCC ((((((....)))..))) | 47.7 °C | -20 kcal/mol |
| GGCACCGAAAGGTTGCC ((((((....))).))) | 63 °C | -30.9 kcal/mol |
| GGCACCTCGAAAGAGGCC (((..(((....)))))) | 38.2 °C | -12.2 kcal/mol |
| GGCACGACGAAAGTCGCC (((..(((....)))))) | 38.4 °C | -8.64 kcal/mol |
| GGCACGGGAAACCGCACC ((..(((....)))..)) | 32.4 °C | -10.3 kcal/mol |
| GGCACGTCGAAAGACGCC (((..(((....)))))) | 40.7 °C | -11 kcal/mol |
| GGCACTCGAAAGAGGCC (((.(((....)))))) | 57.8 °C | -21.5 kcal/mol |
| GGCACTGGAAACAGCGCC (((.(((....))).))) | 54 °C | -46.1 kcal/mol |
| GGCACTGGAAACGGTGCC (((((.(....).))))) | 60.5 °C | -50.7 kcal/mol |
| GGCACTGGAAACGGTGTC (.(((.(....).))).) | 41.7 °C | -28.1 kcal/mol |

| Sequence | Tm [1] | folding enthalpy [2] |
| --- | --- | --- |
| GGCAGACGAAAGTCGCC (((.(((....)))))) | 65.2 °C | -23.1 kcal/mol |
| GGCAGAGAAATCTGCC ((((((....)))))) | 63.5 °C | -32.8 kcal/mol |
| GGCAGCACGAAAGTGGCC (((..(((....)))))) | 51 °C | -22.3 kcal/mol |
| GGCAGCGAAAGCTAGCC ((((((....))).))) | 62 °C | -32.9 kcal/mol |
| GGCAGCGAAAGCTTCGCC ((((((....)))..))) | 49.1 °C | -17.4 kcal/mol |
| GGCAGCGCGAAAGCGGCC (((..(((....)))))) | 58.3 °C | -17.3 kcal/mol |
| GGCAGGGCGAAAGCCGCC (((..(((....)))))) | 63.3 °C | -18.4 kcal/mol |
| GGCAGGGGAAACCCCGCC (((.(((....))).))) | 57 °C | -35.7 kcal/mol |
| GGCAGGGGAAACCCTACC ((.((((....)))).)) | 43.7 °C | -26.6 kcal/mol |
| GGCAGGGGAAACTCTGCC (((((.(....).))))) | 57 °C | -48.5 kcal/mol |
| GGCAGTACGAAAGTAGCC (((..(((....)))))) | 44.9 °C | -21.6 kcal/mol |
| GGCAGTGGAAACACCGCC (((.(((....))).))) | 50.6 °C | -27.1 kcal/mol |
| GGCAGTGGAAACACTACC ((.((((....)))).)) | 43.4 °C | -29.7 kcal/mol |
| GGCATAGGAAACTATGTC (.(((((....))))).) | 45.7 °C | -35 kcal/mol |
| GGCATAGGAAACTGTGCC ((((.((....)).)))) | 53.7 °C | -45.3 kcal/mol |
| GGCATAGGAAACTGTGTC (.((.((....)).)).) | 33.5 °C | -23.9 kcal/mol |
| GGCATCGAAAGATAGGCC ((((((....)))..))) | 46 °C | -27.2 kcal/mol |
| GGCATCGAAAGATTCGCC ((((((....)))..))) | 36.5 °C | -25.4 kcal/mol |
| GGCATCGGAAACGGTGCC ((((.((....)).)))) | 60.5 °C | -29.8 kcal/mol |
| GGCATGGAAACATGCC ((((((....)))))) | 67.3 °C | -34.9 kcal/mol |
| GGCATGGCGAAAGCCGCC (((..(((....)))))) | 59.4 °C | -16 kcal/mol |
| GGCATGGGAAACCGTGCC ((((.((....)).)))) | 62.7 °C | -33.2 kcal/mol |
